The species entered for series [1] is Homo sapiens. The series is described as follows: Upregulation of Cyclin-B1 protein expression in human PC3MLN4 cells at 1 uM after 24 hrs by Western blot method. The series is classed as functional, cell-based. Summed up:
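PC3MLN4 cells were treated 24 hr and lysed in 50 mM Tris pH 7.5, 150 mM NaCl, 10 mM NaF, 0.5% NP40 with protease inhibitors. Equal protein (BCA) was run on SDS-PAGE and transferred to nitrocellulose, then blocked in 5% milk/TBST. Blots were probed for cyclin B1 with GAPDH as loading control, using HRP secondary and ECL.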

In series [2] the test system is SK-OV-3. The series is described as follows: Cytotoxicity against human SKOV3 cells assessed as reduction in cell viability after 72 hrs by MTT assay. The series is classed as functional, cell-based. As to conditions: SK-OV-3, 72 h. An outline of the steps:
(§1)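 Cells seeded per well at 5 X 10^3 (PC3MLN4, A549, Calu1, H157, A549-TR), 6 X 10^3 (PC3) or 8 X 10^3 (SKOV3). SKOV3 grown in McCoy's 5A, others in RPMI-1640, 10% FBS. Next day 2X drug added, 3.2 nM-50 µM five-fold dilutions, 72 hr.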

In series [3] the test system is A549. Kind of series: Cytotoxicity against human A549 cells assessed as cell viability at 1 uM after 72 hrs by MTT assay relative to control. The series is classed as functional. The conditions noted are these: A549, 72 h, read-out: Activity.
Series [4] concerns Mus musculus. Kind of series: Toxicity in nude mouse xenografted with human PC3MLN4 cells assessed as reduction in body weight at 30 mg/kg, ip administered every other day 3 times per week for 2 weeks measured 3 times per week during compound dosing relative to control. The series is classed as organism-based. As to conditions: in vivo, 336 h. Summed up: (§2)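 PC3MLN4 cells (1 X 10^6) in growth factor reduced Matrigel/HBSS injected subcutaneously between the scapulae of athymic nude mice. Dosing began day 13 at tumor volume about 35 mm3. Randomized groups of 4-5 mice got 30 mg/kg IP in 5% DMSO/HBSS, or vehicle alone. Tumor (calipers) and body weight measured on dosing days and 3 days after last dose. Mean ± SEM, t-test.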
Background: In xenograft studies the graft and the host belong to different species.

For series [5], the system named is A549. The series is described as follows: Cytotoxicity against human A549 cells assessed as cell viability at 10 uM after 72 hrs by MTT assay relative to control. The series is classed as functional. The conditions noted are these: A549, 72 h, read-out: Activity.
Series [6] deals with A549/TR. Kind of series: Cytotoxicity against human A549/TR cells assessed as reduction in cell viability after 72 hrs by MTT assay. The series is classed as functional, cell-based. Summed up:
as §1

For series [7], the system named is Calu-1. The series is described as follows: Cytotoxicity against human Calu1 cells assessed as reduction in cell viability after 72 hrs by MTT assay. The series is classed as functional, cell-based. As to conditions: Calu-1, 72 h. An outline of the steps: as §1
(Formazan colour is commonly taken as a measure of viable cells.)

Series [8] is described as follows: Antitumor activity against human PC3MLN4 cells xenografted in nude mouse assessed as reduction in tumor volume at 30 mg/kg, ip administered every other day 3 times per week for 2 weeks. The series is classed as functional. Summed up:
as §2

The species named for series [9] is Homo sapiens. The series is described as follows: Disruption of microtubule dynamics in human PC3MLN4 cells at 1 uM after 48 hrs by immunofluorescence microscopic method. The series is classed as cell-based. An outline of the steps:
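PC3MLN4 cells on coverslips were treated 48 hr at 1 µM. They were fixed in 4% PFA 15 min and permeabilized in 0.2% Triton X-100 8 min. Blocking was 2% goat serum/2% BSA 1 hr. Anti-α-tubulin 1:200 for 1 hr was followed by Alexa Fluor 488 secondary 1:400 for 45 min, with DAPI 500 nM counterstain and imaging at 100X and 200X.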

Series [10] is described as follows: Cytotoxicity against human PC3MLN4 cells assessed as cell viability at 10 uM after 72 hrs by MTT assay relative to control. The conditions noted are these: read-out: Activity. The series is classed as functional.
The nature of series [11]: Cytotoxicity against human PC3MLN4 cells assessed as reduction in cell viability after 72 hrs by MTT assay. The series is classed as functional, cell-based. Summed up:
as §1

The nature of series [12]: Cytotoxicity against human PC3MLN4 cells assessed as cell viability at 1 uM after 72 hrs by MTT assay relative to control. The series is classed as functional. The conditions noted are these: read-out: Activity.
The test system of series [13] is NCI-H157. The series is described as follows: Cytotoxicity against human NCI-H157 cells assessed as reduction in cell viability after 72 hrs by MTT assay. The conditions noted are these: NCI-H157, 72 h. The series is classed as functional, cell-based. Summed up:
as §1

Series [14] concerns PC-3. The series is described as follows: Cytotoxicity against human PC3 cells assessed as reduction in cell viability after 72 hrs by MTT assay. The series is classed as functional, cell-based. The conditions noted are these: PC-3, 72 h. An outline of the steps:
as §1

The species named for series [15] is Homo sapiens. The series is described as follows: Cell cycle arrest in human PC3MLN4 cells assessed as accumulation at G2/M phase at 1 uM after 24 hrs by propidium iodide staining based flow cytometry. The series is classed as functional. An outline of the steps: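 PC3MLN4 cells seeded 3 X 10^5/well, next day treated 24 hr at 1 µM, nocodazole 1 µM as control. Floating and adherent cells pooled, fixed in cold 70% ethanol 30 min, then PI plus RNase A for 30 min. 15 X 10^3 cells acquired by FACS. G1/S/G2 fractions from Dean-Jett-Fox fit.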

The test system of series [16] is PC-3. The series is described as follows: Cytotoxicity against human PC3 cells assessed as cell viability at 10 uM after 72 hrs by MTT assay relative to control. The series is classed as functional. As to conditions: PC-3, 72 h, read-out: Activity.
Series [17] can be described thus: Kinetic solubility in pH 7.4 PBS buffer sonicated for 30 mins by HPLC-UV method.
The test system of series [18] is A549. The series is described as follows: Cytotoxicity against human A549 cells assessed as reduction in cell viability after 72 hrs by MTT assay. The series is classed as functional, cell-based. As to conditions: A549, 72 h. Summed up: as §1
The nature of series [19]: physchem. The conditions noted are these: PBS buffer, pH 7.4.
Series [20] relates to PC-3. Kind of series: Cytotoxicity against human PC3 cells assessed as cell viability at 1 uM after 72 hrs by MTT assay relative to control. The series is classed as functional. As to conditions: PC-3, 72 h, read-out: Activity.

In brackets after ≈: the same amount, converted by molar mass. Activity calls are given as the source filed them. No cut-off for these calls is given here.

In general, EC50 refers to the concentration giving half of the maximal effect. As a reminder, the solubility (kinetic) is the concentration staying in solution when a stock, usually in DMSO, is diluted into the medium. As a reminder, the solubility (thermodynamic) is the concentration in solution at equilibrium with solid.

Regarding `COC(=O)Nc1nc2cc(C(=O)c3ccc(N(C)C4COC4)cc3)ccc2[nH]1`, the outcome in series [1], in series [9] and in [15] was Active. Moreover, the EC50 is 1000 nM in series [2]; 3.8 µM in [6]; 1600 nM in series [7]; 900 nM in [11]; 2400 nM in series [13]; 1600 nM in series [14]. Further, the EC50 in series [18] was 1400 nM. The viability at 1 µM worked out at 50.2% in [3], 34.9% in [12] and 44.5% in series [20]. For the same compound, the Activity entry in series [4] was “Non-Toxic”. In addition, the viability at 10 µM in series [5] was 42.2%; in [10], 23.2%; in series [16], 33.6%. In addition, the T/C in series [8] was 0.36. In series [17], this compound registered a kinetic solubility at 0.5 h of 253 µM (≈ 96.2 µg/mL). Further, the thermodynamic solubility at 24 h in series [19] was 361 µM (≈ 137 µg/mL).

The values above are taken from ChEMBL document CHEMBL4251617, “Synthesis and anticancer activity of novel water soluble benzimidazole carbamates” (Eur J Med Chem, 2018).
